Measured values reported in ChEMBL document CHEMBL2086327, “A click chemistry approach to pleuromutilin derivatives, part 2: conjugates with acyclic nucleosides and their ribosomal binding and antibacterial activity” (2012).
Converted amounts (≈) assume the structure as drawn.

Experiments:
Bacillus subtilis = assay: Antibacterial activity against Bacillus subtilis 168 after 12 hrs by microtitre plate reader; assay type: functional; conditions: Bacillus subtilis, 168, 12 h
How it was run: (§1)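 Microtiter broth dilution. Media: E. coli AS19 in LB; B. subtilis 168 in 25% BHI/75% LB/0.05% Tween; L. innocua in 50% BHI/50% LB. Overnight cultures started from single colonies were diluted to OD450 0.01 and mixed 1:1 with 2-fold drug dilutions (0.125–32 μg/mL). Growth was read as OD450. MIC is the lowest concentration giving complete growth inhibition (E. coli read at 24 h).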

Nucleic Acid [1] = assay: Binding affinity to Escherichia coli 23S rRNA U2585 assessed as degree of protection against CMCT at 5 uM by Chemical footprinting analysis relative to control; assay type: nucleic-acid assay
How it was run: (§2)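 Ribosomes came from E. coli MRE600 grown in LB, lysed and purified on sucrose gradients. They were incubated with drug at 5 or 50 μM and then modified with CMCT. Read-out was primer extension with a Cy5-labeled primer, gel electrophoresis and laser scanning. Band intensity with drug is given relative to no-drug control, after subtracting background from unmodified samples (1.00 = no protection, 0 = full protection). Values are means of at least two experiments.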

Listeria innocua = assay: Antibacterial activity against Listeria innocua after 24 hrs by microtitre plate reader; assay type: functional; how it was run: as §1
Nucleic Acid [2] = assay: Binding affinity to Escherichia coli 23S rRNA U2506 assessed as degree of protection against CMCT at 5 uM by Chemical footprinting analysis relative to control; assay type: nucleic-acid assay; how it was run: as §2
Escherichia coli = assay: Antibacterial activity against Escherichia coli AS19 after 24 hrs by microtitre plate reader; assay type: functional; conditions: AS19, 24 h; how it was run: as §1
Nucleic Acid [3] = assay: Binding affinity to Escherichia coli 23S rRNA U2585 assessed as degree of protection against CMCT at 50 uM by Chemical footprinting analysis relative to control; assay type: nucleic-acid assay; how it was run: as §2
Nucleic Acid [4] = assay: Binding affinity to Escherichia coli 23S rRNA U2506 assessed as degree of protection against CMCT at 50 uM by Chemical footprinting analysis relative to control; assay type: nucleic-acid assay; how it was run: as §2

Row | SMILES | MIC (Bacillus subtilis) | Ratio (Nucleic Acid [1]) | MIC (Listeria innocua) | Ratio (Nucleic Acid [2]) | MIC (Escherichia coli) | Ratio (Nucleic Acid [3]) | Ratio (Nucleic Acid [4])
1 | C=C[C@]1(C)C[C@@H](OC(=O)CSCCN(CC)CC)[C@]2(C)[C@H](C)CC[C@]3(CCC(=O)[C@H]32)[C@@H](C)[C@@H]1O [TIAMULIN] | > 32 µg/mL | 0.54 | > 32 µg/mL | 0.07 | 0.5 µg/mL (≈ 1.01 µM) | 0.5 | 0.03
2 | C=C[C@]1(C)C[C@@H](OC(=O)CO)[C@]2(C)[C@H](C)CC[C@]3(CCC(=O)[C@@H]32)[C@@H](C)[C@@H]1O [PLEUROMUTILIN] | 32 µg/mL (≈ 84.5 µM) | 0.89 | > 32 µg/mL | 0.28 | 1 µg/mL (≈ 2.64 µM) | 0.8 | 0.08
3 | C=C[C@]1(C)C[C@@H](OC(=O)Cn2cc(COCCn3cc(C)c(=O)[nH]c3=O)nn2)[C@]2(C)[C@H](C)CC[C@]3(CCC(=O)[C@H]32)[C@@H](C)[C@@H]1O | > 32 µg/mL | 0.43 | > 32 µg/mL | 0.28 | ≥ 32 µg/mL | 0.24 | 0.08
4 | C=C[C@]1(C)C[C@@H](OC(=O)Cn2ccnn2)[C@]2(C)[C@H](C)CC[C@]3(CCC(=O)[C@H]32)[C@@H](C)[C@@H]1O | > 32 µg/mL | 0.66 | > 32 µg/mL | 0.48 | 16 µg/mL (≈ 37.2 µM) | 0.42 | 0.18
5 | C=C[C@]1(C)C[C@@H](OC(=O)Cn2cc(COCc3ccccc3)nn2)[C@]2(C)[C@H](C)CC[C@]3(CCC(=O)[C@H]32)[C@@H](C)[C@@H]1O | > 32 µg/mL | 0.5 | > 32 µg/mL | 0.3 | > 32 µg/mL | 0.41 | 0.08
6 | C=C[C@]1(C)C[C@@H](OC(=O)Cn2cc(C[C@@H]3[C@H](O)[C@@H](CO)O[C@H]3n3ccc(=O)[nH]c3=O)nn2)[C@]2(C)[C@H](C)CC[C@]3(CCC(=O)[C@H]32)[C@@H](C)[C@@H]1O | > 32 µg/mL | 0.46 | > 32 µg/mL | 0.31 | > 32 µg/mL | 0.26 | 0.09
7 | C=C[C@]1(C)C[C@@H](OC(=O)Cn2cc(-c3ccc(-n4cnc5c(N)ncnc54)cc3)nn2)[C@]2(C)[C@H](C)CC[C@]3(CCC(=O)[C@H]32)[C@@H](C)[C@@H]1O | > 32 µg/mL | 0.4 | > 32 µg/mL | 0.18 | > 32 µg/mL | 0.22 | 0.08
8 | C=C[C@]1(C)C[C@@H](OC(=O)CSC(C)(C)CNC(=O)[C@H](N)C(C)C)[C@]2(C)[C@H](C)CC[C@]3(CCC(=O)[C@H]32)[C@@H](C)[C@@H]1O [VALNEMULIN] | 2 µg/mL (≈ 3.54 µM) | 0.15 | 1 µg/mL (≈ 1.77 µM) | 0.05 | < 0.125 µg/mL | 0.16 | 0.04
9 | C=C[C@]1(C)C[C@@H](OC(=O)Cn2cc(-c3cccc(-n4cnc5c(N)ncnc54)c3)nn2)[C@]2(C)[C@H](C)CC[C@]3(CCC(=O)[C@H]32)[C@@H](C)[C@@H]1O | 8 µg/mL (≈ 12.5 µM) | 0.1 | > 32 µg/mL | 0.06 | 1 µg/mL (≈ 1.57 µM) | 0.07 | 0.06
10 | C=C[C@]1(C)C[C@@H](OC(=O)Cn2nncc2CCCn2cnc3c(N)ncnc32)[C@]2(C)[C@H](C)CC[C@]3(CCC(=O)[C@H]32)[C@@H](C)[C@@H]1O | > 32 µg/mL | 0.19 | > 32 µg/mL | 0.09 | 16 µg/mL (≈ 26.5 µM) | 0.16 | 0.04

Other lines, results leading:

Row | MIC (Bacillus subtilis) | Ratio (Nucleic Acid [1]) | MIC (Listeria innocua) | Ratio (Nucleic Acid [2]) | MIC (Escherichia coli) | Ratio (Nucleic Acid [3]) | Ratio (Nucleic Acid [4]) | SMILES
11 | > 32 µg/mL | 0.37 | > 32 µg/mL | 0.23 | > 32 µg/mL | 0.22 | 0.07 | C=C[C@]1(C)C[C@@H](OC(=O)Cn2cc(COCn3cc(C)c(=O)[nH]c3=O)nn2)[C@]2(C)[C@H](C)CC[C@]3(CCC(=O)[C@H]32)[C@@H](C)[C@@H]1O
12 | > 32 µg/mL | 0.39 | > 32 µg/mL | 0.18 | ≥ 32 µg/mL | 0.21 | 0.06 | C=C[C@]1(C)C[C@@H](OC(=O)Cn2cc(/C=C/Cn3cc(C)c(=O)[nH]c3=O)nn2)[C@]2(C)[C@H](C)CC[C@]3(CCC(=O)[C@H]32)[C@@H](C)[C@@H]1O
13 | > 32 µg/mL | 0.23 | > 32 µg/mL | 0.13 | 8 µg/mL (≈ 13.2 µM) | 0.17 | 0.05 | C=C[C@]1(C)C[C@@H](OC(=O)Cn2cc(CCCn3cnc4c(N)ncnc43)nn2)[C@]2(C)[C@H](C)CC[C@]3(CCC(=O)[C@H]32)[C@@H](C)[C@@H]1O
14 | > 32 µg/mL | 0.37 | > 32 µg/mL | 0.21 | > 32 µg/mL | 0.22 | 0.06 | C=C[C@]1(C)C[C@@H](OC(=O)Cn2cc(COCn3cnc4c(N)ncnc43)nn2)[C@]2(C)[C@H](C)CC[C@]3(CCC(=O)[C@H]32)[C@@H](C)[C@@H]1O
15 | 16 µg/mL (≈ 26.5 µM) | 0.29 | > 32 µg/mL | 0.1 | 8 µg/mL (≈ 13.3 µM) | 0.16 | 0.05 | C=C[C@]1(C)C[C@@H](OC(=O)Cn2cc(/C=C/Cn3cnc4c(N)ncnc43)nn2)[C@]2(C)[C@H](C)CC[C@]3(CCC(=O)[C@H]32)[C@@H](C)[C@@H]1O
